Measured values from different studies.
Protocols differ between the studies behind these lines.
Target: Serine/threonine-protein kinase ULK2 (ULK2, Homo sapiens, UniProt Q8IYT8)
One construct used (Q8IYT8 1-1036): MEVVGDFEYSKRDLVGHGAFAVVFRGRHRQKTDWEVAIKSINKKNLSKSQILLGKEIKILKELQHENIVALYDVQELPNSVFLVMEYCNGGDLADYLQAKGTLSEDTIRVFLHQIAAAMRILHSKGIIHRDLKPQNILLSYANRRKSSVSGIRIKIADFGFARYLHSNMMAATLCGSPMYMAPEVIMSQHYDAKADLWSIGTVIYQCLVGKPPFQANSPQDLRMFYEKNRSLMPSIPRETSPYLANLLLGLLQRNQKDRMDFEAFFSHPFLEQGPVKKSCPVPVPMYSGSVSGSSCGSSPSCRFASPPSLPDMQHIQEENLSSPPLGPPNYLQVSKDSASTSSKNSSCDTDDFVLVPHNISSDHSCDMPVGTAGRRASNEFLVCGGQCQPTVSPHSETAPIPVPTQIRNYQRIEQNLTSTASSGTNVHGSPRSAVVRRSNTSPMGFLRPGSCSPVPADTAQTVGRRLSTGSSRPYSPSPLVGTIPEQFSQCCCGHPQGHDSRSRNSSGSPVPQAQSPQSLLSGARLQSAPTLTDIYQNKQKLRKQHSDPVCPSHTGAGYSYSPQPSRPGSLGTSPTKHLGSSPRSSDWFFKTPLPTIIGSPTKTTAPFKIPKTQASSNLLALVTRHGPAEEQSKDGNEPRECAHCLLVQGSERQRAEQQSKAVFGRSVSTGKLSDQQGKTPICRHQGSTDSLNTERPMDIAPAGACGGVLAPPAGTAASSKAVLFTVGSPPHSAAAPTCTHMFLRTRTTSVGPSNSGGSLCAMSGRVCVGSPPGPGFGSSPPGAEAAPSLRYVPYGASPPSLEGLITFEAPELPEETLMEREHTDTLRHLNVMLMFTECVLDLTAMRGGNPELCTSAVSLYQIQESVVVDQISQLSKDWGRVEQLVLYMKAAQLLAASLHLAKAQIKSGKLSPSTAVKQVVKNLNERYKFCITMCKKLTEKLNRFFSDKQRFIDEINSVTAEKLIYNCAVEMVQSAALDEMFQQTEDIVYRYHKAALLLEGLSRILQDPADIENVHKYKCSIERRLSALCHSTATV

Cc1cc(NC(=O)c2cccc3cc(-c4cccc5[nH]nc(N)c45)ccc23)ccc1F gave an activity vs control of 105% (enzyme activity, inhibitor; 0.1 µM).
FC(F)(F)Oc1cccc(-c2cnc3ccc(-c4ccncc4)nn23)c1 gave an activity vs control of 110% (enzyme activity, inhibitor, radiometric; 1 µM).
COc1cc(-c2cn(C3CCc4ccccc4N(CC(F)(F)F)C3=O)nn2)ccc1-n1ccc(C)n1 (stereo not shown) gave a remaining binding of 88% (cell-free assay, competition with immobilised ligand; 1 µM).
CS(=O)(=O)CCNCc1ccc(-c2ccc3ncnc(Nc4ccc(OCc5cccc(F)c5)c(Cl)c4)c3c2)o1 gave a remaining signal of 104% (cell-free assay; 0.5 µM).
CCCS(=O)(=O)Nc1ccc(F)c(C(=O)c2c[nH]c3ncc(-c4ccc(Cl)cc4)cc23)c1F has an inhibition of < 10% (enzyme activity, inhibitor; 1 µM).
For O=C(Nc1cnn(-c2csc(C(=O)NC3COC3)c2)c1)Nc1ccccc1Cl, the remaining activity was 196% (enzyme activity, inhibitor; 5 µM).
C[C@@H](c1cccc(C#N)c1)n1cc(Cl)cc(C(N)=O)c1=N gave a remaining binding of 89% (cell-free assay, competition with immobilised ligand; 1 µM).
COc1cc(Nc2cnc(C#N)c(O[C@H](C)CN(C)C)n2)ncc1-c1cnn(C)c1 has a remaining activity of 42% (enzyme activity, inhibitor, radiometric; 1 µM).
CCN(CC)c1ccc(C2=NNC(=O)CC2C)cc1[N+](=O)[O-] (stereo not shown) has a remaining activity of 97% (enzyme activity, inhibitor; 10 µM).
The remaining binding of Nc1c(C(=O)NCc2ccc(C(=O)NCCCC3CCCCC3)cc2)cnn1-c1ccccc1 is reported as 100% (cell-free assay, competition with immobilised ligand; 0.1 µM).
Cc1sc(C(=O)NC2COC2)cc1-n1cc(NC(=O)Nc2c(F)cccc2Cl)cn1 has a remaining activity of 74.9% (enzyme activity, inhibitor; 10 µM).
For CN(C(=O)c1ccccc1)c1cc(N(C)c2ccc3c(c2)CCc2ccc(C(=O)NCCN4CCOCC4)cc2C3=O)ccc1F, the remaining binding was 100% (cell-free assay, competition with immobilised ligand; 1 µM).
The remaining signal of O=C1Nc2ccc(Cl)cc2C1=Cc1cc(Cl)c(O)c(Cl)c1 is reported as 101% (cell-free assay; 0.5 µM).
CS(=O)(=O)Nc1cccc(-c2csc(NC(=O)CSc3nc4nccnc4c(=O)n3CCc3ccccc3)n2)c1 gave an inhibition of -2% (enzyme activity, inhibitor; 10 µM).
CN1CCN(c2cnc3c(C4CCN(C(=O)c5ccc(OC(F)(F)F)cc5N)CC4)ncnc3c2)CC1 has a remaining binding of 100% (cell-free assay, competition with immobilised ligand; 1 µM).
For CCN1CCN(Cc2ccc(NC(=O)c3ccc(C)c(Oc4ccnc5[nH]ccc45)c3)cc2C(F)(F)F)CC1, the inhibition was -16.6% (target engagement in cells, inhibitor, chemoproteomics; Huh-7; 1 µM).
With CNC(=O)c1cc(Oc2ccc(NC(=O)Nc3ccc(Cl)c(C(F)(F)F)c3)cc2)ccn1 the remaining signal was 106% (cell-free assay; 0.5 µM).
For C[C@@]1(Cc2ccc(C#N)cc2)C(=O)N(c2cc(Cl)cc(Cl)c2)c2ncc(C(=O)NC3(c4nc(C5CCC5)no4)CC3)n21, the remaining binding was 100% (cell-free assay, competition with immobilised ligand; 1 µM).
For CCCOc1ccc(OC)c(F)c1C(=O)c1ccc(C(=O)N[C@@H]2CNC[C@H]2NC(=O)c2ccc3[nH]ncc3c2)cc1, the remaining activity was 101% (enzyme activity, inhibitor; 10 µM).
CC(=O)N1CCC(c2ccc(C(=O)NC3=NCCN3)cc2C(F)(F)F)CC1 gave a remaining binding of 82% (cell-free assay, competition with immobilised ligand; 1 µM).
O=C1NC(=O)c2cc(Nc3ccc(F)cc3)c(Nc3ccc(F)cc3)cc21 has a remaining signal of 84.7% (cell-free assay; 0.5 µM).
Cc1ccc(NC(=O)c2ccc(C)c(C(F)(F)F)c2)cc1C#Cc1nn(C2CCC(O)CC2)c2ncnc(N)c12 (stereo not shown) gave a remaining signal of 100% (cell-free assay; 10 µM).
